Results reported in ChEMBL document CHEMBL1147752, “Pyrazoloheteroaryls: novel p38alpha MAP kinase inhibiting scaffolds with oral activity” (Bioorg Med Chem Lett, 2006).

How the values were obtained:
[1] = tested on: Mus musculus; experiment: Inhibition of LPS-induced TNFalpha release in mouse at 20 mg/kg, po; format: functional; conditions: OF1
Outline: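 Female OF1 mice, eight weeks old, given compound orally by gavage as a DMSO/cornoil solution at 20 mg/kg. One hour after dosing, LPS (20 mg/kg) injected iv to stimulate TNF-α release into plasma. Blood collected one hour later; plasma TNF-α measured by mouse-specific ELISA; reported as % inhibition.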

[2] = target: Mitogen-activated protein kinase 14 (Mus musculus, UniProt P47811); experiment: Inhibitory activity against murine p38-alpha MAPK
Sequence of Mitogen-activated protein kinase 14 (P47811 whole entry): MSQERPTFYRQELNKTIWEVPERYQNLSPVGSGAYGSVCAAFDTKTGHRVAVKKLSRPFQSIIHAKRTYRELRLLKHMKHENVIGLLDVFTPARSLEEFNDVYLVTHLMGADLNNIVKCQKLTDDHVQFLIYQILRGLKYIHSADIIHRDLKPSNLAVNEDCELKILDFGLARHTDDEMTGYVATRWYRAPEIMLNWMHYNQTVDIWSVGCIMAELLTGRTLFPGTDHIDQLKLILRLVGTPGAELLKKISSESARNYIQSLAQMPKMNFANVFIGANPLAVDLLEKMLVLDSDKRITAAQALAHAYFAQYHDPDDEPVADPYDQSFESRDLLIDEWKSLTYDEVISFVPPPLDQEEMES
Outline: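 Kinase assay with phosphorylated His-tagged p38α MAP kinase of murine origin (10 ng/well). Substrate was immobilised GST-ATF-2, with 120 µM cold ATP present. Result expressed as IC50 (nM).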

[3] = tested on: Rattus norvegicus; experiment: Inhibition of adjuvant-induced arthritis in rat at 25 mg/kg, po; format: functional; conditions: Wistar
Outline: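 Female Wistar rats immunized with Mycobacterium tuberculosis on day 0. Compound dosed orally at 25 mg/kg twice daily from day 14 to day 20. Joint swelling measured on day 20; paw swelling inhibition expressed as %.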

[4] = target: T1, Receptor tyrosine-protein kinase erbB-2 (Homo sapiens, UniProt P04626); experiment: Inhibition of HER2 at 10 uM
T1 sequence (P04626 whole entry): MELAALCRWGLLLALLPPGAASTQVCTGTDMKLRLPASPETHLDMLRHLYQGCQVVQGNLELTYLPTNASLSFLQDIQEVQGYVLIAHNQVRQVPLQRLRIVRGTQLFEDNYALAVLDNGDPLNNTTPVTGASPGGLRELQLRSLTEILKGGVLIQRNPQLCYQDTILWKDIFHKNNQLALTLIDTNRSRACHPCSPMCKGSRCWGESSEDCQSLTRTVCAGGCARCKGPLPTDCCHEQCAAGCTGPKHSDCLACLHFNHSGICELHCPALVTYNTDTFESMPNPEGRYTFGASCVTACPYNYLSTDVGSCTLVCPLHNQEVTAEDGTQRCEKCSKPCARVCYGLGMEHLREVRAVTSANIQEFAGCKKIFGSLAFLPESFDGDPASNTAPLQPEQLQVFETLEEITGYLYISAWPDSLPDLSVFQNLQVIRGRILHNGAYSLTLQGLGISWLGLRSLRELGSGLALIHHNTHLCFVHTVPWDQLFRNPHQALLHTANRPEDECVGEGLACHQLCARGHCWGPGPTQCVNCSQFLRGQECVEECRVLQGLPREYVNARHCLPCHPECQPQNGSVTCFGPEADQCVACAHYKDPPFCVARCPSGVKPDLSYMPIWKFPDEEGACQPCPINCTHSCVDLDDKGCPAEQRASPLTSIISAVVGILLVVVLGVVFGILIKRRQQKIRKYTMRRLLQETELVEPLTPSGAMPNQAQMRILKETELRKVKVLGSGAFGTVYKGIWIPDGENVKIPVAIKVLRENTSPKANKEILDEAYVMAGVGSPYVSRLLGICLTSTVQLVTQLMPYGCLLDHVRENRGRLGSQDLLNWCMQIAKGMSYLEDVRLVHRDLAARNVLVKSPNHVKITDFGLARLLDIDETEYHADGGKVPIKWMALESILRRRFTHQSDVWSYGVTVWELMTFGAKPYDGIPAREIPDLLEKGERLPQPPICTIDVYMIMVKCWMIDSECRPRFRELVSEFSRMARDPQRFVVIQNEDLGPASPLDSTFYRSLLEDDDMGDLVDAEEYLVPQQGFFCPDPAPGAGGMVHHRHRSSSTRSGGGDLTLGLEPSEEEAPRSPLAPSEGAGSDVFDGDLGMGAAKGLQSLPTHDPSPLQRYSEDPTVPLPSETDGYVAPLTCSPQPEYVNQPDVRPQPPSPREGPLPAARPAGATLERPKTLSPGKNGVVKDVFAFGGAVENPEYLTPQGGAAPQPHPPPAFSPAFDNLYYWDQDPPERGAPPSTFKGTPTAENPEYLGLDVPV

[5] = target: T2, Fibroblast growth factor receptor (Homo sapiens, UniProt P22607+P11362+P22455+P21802); experiment: Inhibition of FGFR at 10 uM; format: protein assay
[6] = tested on: Rattus norvegicus; experiment: Inhibition of collagen-induced arthritis in rat at 10 mg/kg, po; format: functional
Outline: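 Collagen-induced arthritis in rats. Compounds given orally once daily (q.d.) for 10 days; swelling inhibition recorded.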

[7] = target: Mitogen-activated protein kinase 9 (Homo sapiens, UniProt P45984); experiment: Inhibitory activity against JNK2
Sequence of Mitogen-activated protein kinase 9 (P45984 whole entry): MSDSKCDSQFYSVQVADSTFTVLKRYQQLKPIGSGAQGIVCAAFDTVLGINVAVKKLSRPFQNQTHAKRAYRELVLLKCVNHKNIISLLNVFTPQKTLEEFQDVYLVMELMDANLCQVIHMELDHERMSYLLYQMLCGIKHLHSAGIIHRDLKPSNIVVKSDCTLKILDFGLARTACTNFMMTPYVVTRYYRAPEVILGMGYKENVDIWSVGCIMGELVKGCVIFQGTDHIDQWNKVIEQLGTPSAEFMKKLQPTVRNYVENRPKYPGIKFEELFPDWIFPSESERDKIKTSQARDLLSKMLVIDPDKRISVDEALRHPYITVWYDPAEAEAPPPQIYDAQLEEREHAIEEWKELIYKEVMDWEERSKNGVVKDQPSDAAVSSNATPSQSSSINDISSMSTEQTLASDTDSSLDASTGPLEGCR

[8] = Cmax in rat administered at 1 mg/kg, po; format: ADME, organism-based; design: dose 1 mg/kg, route oral; conditions: in vivo
[9] = target: T3, Epidermal growth factor receptor (Homo sapiens, UniProt P00533); conditions: 10 uM
T3 sequence (P00533 whole entry): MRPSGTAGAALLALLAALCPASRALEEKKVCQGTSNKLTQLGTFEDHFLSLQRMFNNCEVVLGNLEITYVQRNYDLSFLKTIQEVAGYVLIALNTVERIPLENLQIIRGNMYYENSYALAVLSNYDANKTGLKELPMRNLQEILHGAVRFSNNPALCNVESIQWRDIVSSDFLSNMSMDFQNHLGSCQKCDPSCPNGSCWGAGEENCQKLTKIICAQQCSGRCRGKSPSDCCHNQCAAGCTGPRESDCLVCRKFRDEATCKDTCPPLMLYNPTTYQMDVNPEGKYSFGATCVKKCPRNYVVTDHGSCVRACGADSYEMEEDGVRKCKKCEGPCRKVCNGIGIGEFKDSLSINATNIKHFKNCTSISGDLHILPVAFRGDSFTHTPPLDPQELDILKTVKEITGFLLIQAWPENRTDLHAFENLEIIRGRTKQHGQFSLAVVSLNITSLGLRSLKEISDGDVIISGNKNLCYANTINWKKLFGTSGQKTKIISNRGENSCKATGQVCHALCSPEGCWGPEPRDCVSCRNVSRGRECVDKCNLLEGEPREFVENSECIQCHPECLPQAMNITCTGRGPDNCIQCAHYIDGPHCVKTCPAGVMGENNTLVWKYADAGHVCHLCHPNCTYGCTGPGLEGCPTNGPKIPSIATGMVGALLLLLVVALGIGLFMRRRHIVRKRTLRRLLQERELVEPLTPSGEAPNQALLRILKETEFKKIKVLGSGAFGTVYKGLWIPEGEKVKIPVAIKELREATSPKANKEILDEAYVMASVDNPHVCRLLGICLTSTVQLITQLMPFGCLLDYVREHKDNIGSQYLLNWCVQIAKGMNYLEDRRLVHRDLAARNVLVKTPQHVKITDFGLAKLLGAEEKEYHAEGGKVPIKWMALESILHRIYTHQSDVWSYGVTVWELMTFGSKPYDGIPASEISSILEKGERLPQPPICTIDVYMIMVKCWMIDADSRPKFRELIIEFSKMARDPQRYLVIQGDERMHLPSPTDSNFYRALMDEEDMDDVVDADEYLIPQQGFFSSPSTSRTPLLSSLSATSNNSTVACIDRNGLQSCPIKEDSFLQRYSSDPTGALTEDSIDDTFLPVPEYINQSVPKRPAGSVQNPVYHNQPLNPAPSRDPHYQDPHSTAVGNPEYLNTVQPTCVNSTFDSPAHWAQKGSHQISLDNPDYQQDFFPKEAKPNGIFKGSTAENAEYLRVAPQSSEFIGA

[10] = target: Mast/stem cell growth factor receptor Kit (Homo sapiens) (UniProt P10721); experiment: Inhibition of c-Kit at 10 uM
[11] = Oral bioavailability in rat; format: ADME, organism-based; conditions: in vivo
[12] = Half life in rat; format: ADME, organism-based; conditions: in vivo
[13] = target: RAF proto-oncogene serine/threonine-protein kinase (Homo sapiens) (UniProt P04049); experiment: Inhibition of c-Raf at 10 uM
[14] = target: T1, Receptor tyrosine-protein kinase erbB-2; experiment: Inhibitory activity against HER2
[15] = target: Insulin-like growth factor 1 receptor (Homo sapiens) (UniProt P08069); experiment: Inhibition of IGF1R at 10 uM
Sequence of Insulin-like growth factor 1 receptor (Homo sapiens) (P08069 31-736 limits assumed): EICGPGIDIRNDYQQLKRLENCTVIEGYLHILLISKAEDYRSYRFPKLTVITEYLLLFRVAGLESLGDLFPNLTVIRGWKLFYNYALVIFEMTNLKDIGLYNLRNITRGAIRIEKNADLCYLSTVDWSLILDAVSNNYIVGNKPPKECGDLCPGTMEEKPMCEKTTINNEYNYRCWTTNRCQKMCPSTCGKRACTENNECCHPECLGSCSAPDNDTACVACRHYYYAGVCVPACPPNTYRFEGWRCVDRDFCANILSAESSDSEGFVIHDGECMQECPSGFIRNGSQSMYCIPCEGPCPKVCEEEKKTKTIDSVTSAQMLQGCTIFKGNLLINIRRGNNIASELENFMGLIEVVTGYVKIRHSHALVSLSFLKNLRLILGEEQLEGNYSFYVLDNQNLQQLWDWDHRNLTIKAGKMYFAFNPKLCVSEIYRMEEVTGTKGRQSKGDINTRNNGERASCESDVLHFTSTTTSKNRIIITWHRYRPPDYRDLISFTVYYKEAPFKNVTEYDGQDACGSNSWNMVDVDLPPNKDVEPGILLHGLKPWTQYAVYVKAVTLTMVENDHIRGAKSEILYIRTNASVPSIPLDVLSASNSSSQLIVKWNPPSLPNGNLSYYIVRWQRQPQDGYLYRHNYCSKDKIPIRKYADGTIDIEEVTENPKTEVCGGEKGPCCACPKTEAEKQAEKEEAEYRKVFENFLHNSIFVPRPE
Sequence of Insulin-like growth factor 1 receptor (Homo sapiens) (P08069 741-1367 limits assumed): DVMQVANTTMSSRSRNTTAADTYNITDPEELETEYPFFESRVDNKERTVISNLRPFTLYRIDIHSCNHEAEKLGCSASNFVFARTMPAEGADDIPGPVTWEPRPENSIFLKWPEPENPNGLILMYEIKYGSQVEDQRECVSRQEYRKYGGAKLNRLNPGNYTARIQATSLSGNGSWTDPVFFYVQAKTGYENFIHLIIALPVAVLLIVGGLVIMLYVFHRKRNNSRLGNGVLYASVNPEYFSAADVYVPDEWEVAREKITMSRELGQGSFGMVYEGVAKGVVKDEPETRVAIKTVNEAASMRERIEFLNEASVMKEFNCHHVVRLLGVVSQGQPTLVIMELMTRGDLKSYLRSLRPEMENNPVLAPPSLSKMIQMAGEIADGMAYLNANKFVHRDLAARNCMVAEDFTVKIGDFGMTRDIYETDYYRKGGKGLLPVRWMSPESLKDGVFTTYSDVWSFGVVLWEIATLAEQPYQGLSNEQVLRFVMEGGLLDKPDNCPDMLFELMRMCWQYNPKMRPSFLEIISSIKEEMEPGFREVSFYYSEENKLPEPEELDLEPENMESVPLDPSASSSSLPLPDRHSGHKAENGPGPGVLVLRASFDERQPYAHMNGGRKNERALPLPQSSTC

[16] = target: T3, Epidermal growth factor receptor; experiment: Inhibitory activity against HER1
[17] = target: T2, Fibroblast growth factor receptor; experiment: Inhibitory activity against FGFR; format: protein assay
[18] = target: Hepatocyte growth factor receptor (Homo sapiens, UniProt P08581); experiment: Inhibitory activity against c-Met
[19] = AUC in rat; format: ADME, organism-based; conditions: plasma
[20] = target: Cyclin-dependent kinase 1 (Homo sapiens) (UniProt P06493); experiment: Inhibition of CDK1 at 10 uM
Sequence of Cyclin-dependent kinase 1 (Homo sapiens) (P06493 whole entry, looked up): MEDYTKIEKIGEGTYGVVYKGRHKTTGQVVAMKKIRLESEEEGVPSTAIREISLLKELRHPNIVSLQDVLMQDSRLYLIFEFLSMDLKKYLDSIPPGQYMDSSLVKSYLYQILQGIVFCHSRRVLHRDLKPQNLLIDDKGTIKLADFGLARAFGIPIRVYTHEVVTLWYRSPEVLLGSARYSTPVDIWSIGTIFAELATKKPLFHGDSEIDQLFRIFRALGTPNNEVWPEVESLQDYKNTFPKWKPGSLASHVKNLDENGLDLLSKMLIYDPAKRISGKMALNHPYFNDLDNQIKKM

SMILES | IC50 [2] | bioavailability [11] | inhibition in vivo at 20 mg/kg [1] | inhibition in vivo at 25 mg/kg [3] | other results
COc1ccc(CNC2CCCC2)cc1-c1[nH]nc2nc(Nc3ccc(F)cc3F)ccc12 | 58 nM |  | 38% |  | 
COc1ccc(C#CC(C)(C)O)cc1-c1[nH]nc2nc(Nc3ccc(F)cc3F)cnc12 | 7 nM | 22% | 98% | 41% | inhibition [4]: 0%; inhibition [5]: -5%; inhibition in vivo at 10 mg/kg [6]: 57%; IC50 [7]: > 100000 nM; Cmax [8]: 160 nM; inhibition [9]: 0%; inhibition [10]: 0%
COc1ccc(C(=O)NC2CCOCC2)cc1-c1[nH]nc2nc(Nc3ccc(F)cc3F)ccc12 | 0.7 nM | 22% | 97% | 28% | half-life [12]: 1.4 h; Cmax [8]: 6 nM
COc1ccc(C(=O)NC2CCCC2)cc1-c1[nH]nc2nc(Nc3ccc(F)cc3F)ccc12 | 5 nM | 26% | 97% | 34% | half-life [12]: 1.6 h; Cmax [8]: 6 nM
COc1ccc(C#CC(C)(C)N)cc1-c1[nH]nc2nc(Nc3ccc(F)cc3F)cnc12 | 10 nM | 9% | 98% | 37% | half-life [12]: 2.6 h
COc1ccc(C(=O)N2CCNCC2)cc1-c1[nH]nc2nc(Nc3ccc(F)cc3F)ccc12 | 280 nM |  | 3% |  | 
COc1ccc(C(=O)O)cc1-c1[nH]nc2nc(Nc3ccc(F)cc3F)ccc12 | 200 nM |  |  |  | 
COc1ccc(CCC(C)(C)N)cc1-c1[nH]nc2nc(Nc3ccc(F)cc3F)cnc12 | 29 nM |  | 0% |  | 
COc1ccc(CCC(C)(C)N)cc1-c1[nH]nc2nc(Nc3ccc(F)cc3F)ccc12 | 33 nM | 20% | 78% | 9% | Cmax [8]: 11 nM
COc1ccc(CNC2CCOCC2)cc1-c1n[nH]c2nc(Nc3ccc(F)cc3F)ccc12 | 94 nM |  | 80% | 46% | inhibition in vivo at 10 mg/kg [6]: 10%
COc1ccc(CCC(C)(C)O)cc1-c1[nH]nc2nc(Nc3ccc(F)cc3F)cnc12 | 21 nM |  | 94% |  | 

Further lines, with some results ahead:

IC50 [2] | bioavailability [11] | SMILES | inhibition in vivo at 20 mg/kg [1] | inhibition in vivo at 25 mg/kg [3] | other results
47 nM |  | COc1ccc(CCC(C)(C)O)cc1-c1[nH]nc2nc(Nc3ccc(F)cc3F)ncc12 | 98% | 36% | 
11 nM |  | COc1ccc(CCCN(C)C)cc1-c1[nH]nc2nc(Nc3ccc(F)cc3F)ncc12 | 93% |  | 
0.6 nM |  | COc1ccc(C#CCN(C)C)cc1-c1[nH]nc2nc(Nc3ccc(F)cc3F)ncc12 | 96% |  | 
14 nM |  | COc1ccc(CCCN2CCN(C)CC2)cc1-c1[nH]nc2nc(Nc3ccc(F)cc3F)ncc12 | 73% |  | 
0.9 nM |  | COc1ccc(C#CCN2CCN(C)CC2)cc1-c1[nH]nc2nc(Nc3ccc(F)cc3F)ncc12 | 96% |  | 
12 nM | 16% | COc1ccc(C#CC(C)(C)N)cc1-c1[nH]nc2nc(Nc3ccc(F)cc3F)ncc12 | 85% | 69% | inhibition [13]: 0%; IC50 [14]: 5000 nM; inhibition [15]: 0%; IC50 [16]: 5200 nM; inhibition in vivo at 10 mg/kg [6]: 75%; IC50 [7]: 8300 nM; IC50 [17]: 10000 nM; IC50 [18]: 1500 nM; AUC [19]: 512 ng·h/mL
43 nM |  | COc1ccc(CCC(C)(C)N)cc1-c1[nH]nc2nc(Nc3ccc(F)cc3F)ncc12 | 68% |  | 
20 nM | 95% | COc1ccc(C#CC(C)(C)N)cc1-c1[nH]nc2nc(Nc3ccc(F)cc3F)ccc12 | 98% | 49% | inhibition [20]: 0%; inhibition [15]: 0%; inhibition in vivo at 10 mg/kg [6]: 85%; IC50 [7]: 100000 nM; Cmax [8]: 52 nM; AUC [19]: 422 ng·h/mL
19 nM |  | COc1ccc(C#CC(C)(C)O)cc1-c1[nH]nc2nc(Nc3ccc(F)cc3F)ncc12 | 98% | 34% | 
